Data set [1] concerns NCI 60-cell line panel (60 human tumour cell lines). As to conditions: cited from earlier work.
For data set [2] the following is noted: cited from earlier work.
For data set [3] the following is noted: at 30 min; ref Burger et al, 2007; cited from earlier work.
For data set [4], the system named is two human renal cell cancer HTXs, a breast cancer HTX and a murine syngeneic colon cancer. The following applies: P<0.01; ref Burger et al, 2007; cited from earlier work.
Data set [5] has as its system endothelial cell. The following applies: in vitro; ref Bonezzi et al, 2009; cited from earlier work.
In data set [6] the test system is well-vascularised breast cancer HTX. As to the kind of experiment: Antitumour activity in well-vascularised breast cancer HTX. It counts as in vivo, human. As to conditions: for antitumour activity at tolerated doses / antitumour activity at toxic dose levels: SD, i.p.
Data set [7] concerns tumour blood vessels. As to conditions: in vivo; ref Bonezzi et al, 2009; cited from earlier work.
The subject of data set [8] is microtubules. The following applies: ref Bonezzi et al, 2009; cited from earlier work.
A short description of data set [9]: Pre-formulation / solubility. It counts as physicochemical.
Data set [10] concerns doxorubicin-resistant, oestrogen receptor negative human breast cancer xenograft MT-3/ADR. The experiment in a line: Antitumour activity in MT-3/ADR xenograft. It counts as in vivo.
Data set [11] deals with NCI 60-cell line panel (60 human tumour cell lines). As to the kind of experiment: NCI in vitro 60-cell line screen. It counts as cell-based. In a few lines: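 Test compounds were run in each of the 60 human tumour cell lines for 48 h of drug exposure. The data were summarised as a mean graph with COMPARE analysis.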
Data set [12] relates to advanced cancer. As to conditions: phase I, ref Seckl et al, 2012, cited from earlier work.
[13] abbreviates: ref Bradshaw and Westwell, 2004.

Structures are written as SMILES. Structures can show the parent of a compound that is named as a salt. Where two headings read alike, the source gives them in different places.

With `Cc1cc(-c2nc3cc(F)ccc3s2)ccc1N` [5F 203], the GI50 result in data set [1] (NCI 60-cell line screen, ref Bradshaw and Westwell, 2004) is recorded as “low nanomolar”. In addition, in [1] (setting [13]), the “selectivity in NCI 60-cell line screen” value is “selectivity against breast and ovarian cancer sub-panels”.
As to `COc1ccc(/C=C\c2cc(OC)c(OC)c(OC)c2)cc1O` [Combretastatin A-4, reference compound], the solubility result in data set [2] (ref Dark et al, 1997, Tozer et al, 2002) is listed as “poorly soluble”.
Usually IC50 stands for the concentration needed to halve the response being measured. In the case of `COc1ccc(C2=CN3C(=O)c4cc(OC)c(OC)cc4N=C[C@@H]3C2)cc1` [DRH-417], the IC50 in [1] (read-out: mean IC50, NCI 60-cell line panel, ref Burger et al, 2007) was 3 nM. Moreover, in data set [3], the peak plasma concentration is 171 nM. The “antitumour activity in vivo” value in [4] is recorded as “marked activity”.
`COc1ccc(-c2cncn2-c2cc(OC)c(OC)c(OC)c2)cc1` [NSC733436]: the “effect on endothelial cell morphology and capillary formation” value in [5] was “selectively affected endothelial cell morphology and capillary formation”. Besides, in data set [6], the “antitumour activity at tolerated doses” value is reported as “moderate” and the “antitumour activity at toxic dose levels” value is “more pronounced”. The “blood vessel shutdown and tumour necrosis” value in [7] is “caused blood vessel shutdown and tumour necrosis”. For the same compound, the effect on microtubules entry in [8] is reported as “disorganised microtubules”.
For the compound `COc1ccc(-c2cncn2-c2cc(OC)c(OC)c(OC)c2)cc1F` [NSC736359], the “effect on endothelial cell morphology and capillary formation” value in data set [5] was “selectively affected endothelial cell morphology and capillary formation”. Besides, in data set [6], the “antitumour activity at tolerated doses” value is recorded as “moderate” and the “antitumour activity at toxic dose levels” value was “more pronounced”. Further, the “blood vessel shutdown and tumour necrosis” value in data set [7] is “caused blood vessel shutdown and tumour necrosis”. Besides, the effect on microtubules result in data set [8] is “disorganised microtubules”.
Consider `COc1cc(-n2cncc2-c2ccc3ccccc3c2)cc(OC)c1OC` [NSC736992], for which, in [5], the “effect on endothelial cell morphology and capillary formation” value was “selectively affected endothelial cell morphology and capillary formation”. In data set [6], the “antitumour activity at tolerated doses” value was “moderate” and the “antitumour activity at toxic dose levels” value is given as “more pronounced”. In addition, the “blood vessel shutdown and tumour necrosis” value in [7] is “caused blood vessel shutdown and tumour necrosis”. In addition, the effect on microtubules entry in [8] was “disorganised microtubules”.
With `COc1ccc2c(c1)[nH]c(=O)c1c3ccccc3cn21` [NSC 734237], the solubility result in data set [9] is listed as “quite insoluble”. For the same compound, the “antitumour activity at the MTD” value in data set [10] (MTD, i.p., d8–12, 15–19) is listed as “significant activity”. For the same compound, the antitumour activity entry in data set [10] (i.p., d8–12, 15–19) is reported as “dose-dependent antitumour activity”. Besides, in [10] (in vivo), the “CD31+ microvessel density (immunohistochemistry)” value is given as “dose-dependent reduction” and the “Ki-67 staining (immunohistochemistry)” value is listed as “dose-dependent reduction”. Besides, the differential activity entry in data set [11] is on record as “reasonable, but inconclusive”.
With `Cc1cc(-c2nc3cc(F)ccc3s2)ccc1NC(=O)[C@@H](N)CCCCN.Cl.Cl` [Phortress], in data set [12] (preliminary data), the MTD result was “not reached” and the tolerability result is listed as “well tolerated”. In [12] (Thirty-three per cent of the patients), the “patients classified as having stable disease” value is recorded as 14/42. Besides, in data set [2] (setting [13]), the water solubility entry is given as “water-soluble”.
Consider `COc1cc(-n2cncc2-c2ccc3ccccc3c2)cc(OC)c1OC` [water-soluble salt of NSC736992], for which the “density (size and number) of CD31+ blood vessels” value in data set [6] (alone or in combination) was “not affected”. Further, the “efficacy in combination with carboplatin or taxol” value in data set [6] (combination with carboplatin or taxol) is recorded as “not increased”. The “efficacy (additional studies)” value in [6] (same HTX, also with other treatment schedules) is listed as “moderate to borderline”.

Source of the values: publication PMC5520516 (British Journal of Cancer, 2017).
